# Activity calls are given as the source filed them. The calls are words filed in the database; no cut-off is given here.
# Legend:
# [1] = Cytotoxicity against human primary HDF assessed as loss of adhered cells at 5 ug/ml after 24 hrs by MTS assay; format: cell-based
# How it was run: (§1)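 A549 lung epithelial cells or primary human dermal fibroblasts exposed 24 h to peptide (15.62–250 µg/ml, dissolved fresh in culture medium). Nocodazole (5 µg/ml in DMSO) served as toxicity control, with 0.1% v/v DMSO as vehicle control. Metabolic activity was read by MTS viability assay. Data are from three independent triplicate experiments, given as mean ± SEM.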
# A549 [2] = assay: Cytotoxicity against human A549 cells assessed as loss of adhered cells at 5 ug/ml after 24 hrs by MTS assay; format: cell-based; details: a549, 24 h; how it was run: as §1
# Staphylococcus aureus [3] = assay: Bactericidal activity against Staphylococcus aureus 4299 after 24 hrs; format: functional
# Staphylococcus aureus [4] = assay: Bactericidal activity against Staphylococcus aureus ATCC 29213 after 24 hrs; format: functional
# [5] = Cytotoxicity against human A549 cells assessed as cell viability at 15.62 to 250 ug/ml after 24 hrs by MTS assay relative to control; format: cell-based; details: read-out: Activity
# How it was run: (§2)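 Cells exposed 24 h to peptide at 15.62–250 µg/ml, prepared fresh in culture medium from a 500 µg/ml stock. Controls were DMSO (0.1% v/v) or nocodazole (5 µg/ml in DMSO). Metabolic activity was read by MTS viability assay. Mean ± SEM of three independent triplicate experiments.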
# A549 [6] = assay: Cytotoxicity against human A549 cells assessed as cytoskeleton or nuclear disruption at 15.62 to 250 ug/ml after 24 hrs by rhodamine-phalloidin/Hoechst 33342 staining-based fluorescence microscopic method; format: cell-based; details: a549, 24 h
# How it was run: (§3)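 After 24 h peptide exposure, cells were fixed and stained with rhodamine-phalloidin (actin), Alexa Fluor 488 anti-α-tubulin and Hoechst 33342 (nuclei). They were then imaged by automated high-content microscopy. Nocodazole (10 µg/ml) served as toxicity control. Representative images shown at 62.5 µg/ml.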
# Staphylococcus aureus [7] = assay: (§4) Antibacterial activity against Staphylococcus aureus ATCC 29213 infected in C57BL6 mouse cornea assessed as mean corneal thickness at 0.3% administered tropically 2 times on day 1, 4 times on day 2 and 2 times on day 3 starting from 6 hrs post infection measured 48 hrs post last dose by AS-OCT method (reference value: 186.2 +/- 17.5 micrometer); format: functional
# How it was run: (§5)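 Mouse corneal epithelium scratched with a scalpel, then infected with 15 µl of 6×10⁶ CFU/ml S. aureus ATCC 29213. From 6 h p.i., 15 µl of PBS vehicle, 0.3% w/v peptide in PBS or 0.3% moxifloxacin was applied, 8 doses total. Outcomes were slit-lamp examination, AS-OCT corneal thickness and CFU counts of harvested corneas (mean log₁₀ CFU/tissue ± SEM).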
# Staphylococcus aureus [8] = assay: (§6) Antibacterial activity against Staphylococcus aureus ATCC 29213 infected in C57BL6 mouse cornea assessed as decrease in bacterial load/tissue at 0.3% administered tropically 2 times on day 1, 4 times on day 2 and 2 times on day 3 starting from 6 hrs post infection measured 48 hrs post last dose; format: functional; design: scale not given: the % may be the effect or the level left; how it was run: as §5
# Staphylococcus aureus [9] = assay: Antibacterial activity against Staphylococcus aureus ATCC 29213 at 5 to 20 times MIC after 24 hrs; format: functional
# Staphylococcus aureus [10] = assay: Ratio of MBC to MIC for Staphylococcus aureus 4299; format: functional
# Staphylococcus aureus [11] = assay: Antibacterial activity against methicillin-resistant Staphylococcus aureus ATCC 700699 after 24 hrs; format: functional; details: ATCC 700699, 24 h
# Staphylococcus aureus [12] = assay: Antibacterial activity against methicillin-resistant Staphylococcus aureus isolate 42412 after 24 hrs; format: functional; details: isolate 42412, 24 h
# [13] = test system: Staphylococcus saprophyticus; assay: Antibacterial activity against Staphylococcus saprophyticus ATCC 15305 after 24 hrs; format: functional; details: ATCC 15305, 24 h
# Bacillus cereus = assay: Antibacterial activity against Bacillus cereus ATCC 11788 after 24 hrs; format: functional; details: ATCC 11788, 24 h
# Staphylococcus aureus [14] = assay: as §6, with “conjunctival chemosis” for “bacterial load/tissue”, “dose by slit-lamp photography” for “dose”; format: functional; how it was run: as §5
# [15] = test system: Staphylococcus saprophyticus; assay: Antibacterial activity against Staphylococcus saprophyticus ATCC 49907 after 24 hrs; format: functional; details: ATCC 49907, 24 h
# Staphylococcus aureus [16] = assay: Antibacterial activity against methicillin-resistant Staphylococcus aureus isolate 21455 after 24 hrs; format: functional; details: isolate 21455, 24 h
# Enterococcus faecalis [17] = assay: Antibacterial activity against vancomycin-resistant Enterococcus faecalis isolate 1004 after 24 hrs; format: functional; details: isolate 1004, 24 h
# Staphylococcus aureus [18] = assay: Ratio of MBC to MIC for Staphylococcus aureus ATCC 29213; format: functional
# [19] = test system: Staphylococcus saprophyticus; assay: Antibacterial activity against Staphylococcus saprophyticus ATCC BAA 750 after 24 hrs; format: functional; details: ATCC BAA 750, 24 h
# Staphylococcus aureus [20] = assay: as §6, with “corneal infiltrates” for “bacterial load/tissue”, “dose by slit-lamp photography” for “dose”; format: functional; how it was run: as §5
# Staphylococcus aureus [21] = assay: Bactericidal activity against methicillin-resistant Staphylococcus aureus ATCC 700699 after 24 hrs; format: functional
# [22] = Cytotoxicity against human primary HDF assessed as effect on cell morphology at 15.62 to 250 ug/ml after 24 hrs by rhodamine-phalloidin/Hoechst 33342 staining-based fluorescence microscopic method; how it was run: as §3
# Staphylococcus aureus [23] = assay: Antibacterial activity against Staphylococcus aureus ATCC 29213 after 24 hrs; format: functional; details: ATCC 29213, 24 h
# [24] = test system: Staphylococcus saprophyticus; assay: Antibacterial activity against Staphylococcus saprophyticus ATCC 49453 after 24 hrs; format: functional; details: ATCC 49453, 24 h
# Staphylococcus aureus [25] = assay: Bactericidal activity against methicillin-resistant Staphylococcus aureus isolate 21455 after 24 hrs; format: functional
# Enterococcus faecalis [26] = assay: Antibacterial activity against vancomycin-resistant Enterococcus faecalis isolate 1002 after 24 hrs; format: functional; details: isolate 1002, 24 h
# Oryctolagus cuniculus = assay: Toxicity in New Zealand white rabbit corneal-damage model assessed as effect on wound healing at 0.3% administered 4 times a day tropically for 10 days by fluorescein staining-based slit-lamp biomicroscopy; details: in vivo, topical_or_ocular, 240 h
# How it was run: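 Rabbit cornea circularly debrided, then 50 µl of 0.3% (w/v) peptide applied topically 4 times/day. Vehicle (PBS) served as control, 2 eyes PBS versus 4 eyes treated. Re-epithelialization and wound closure followed over time by fluorescein staining and slit-lamp biomicroscopy.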
# Enterococcus faecalis [27] = assay: Antibacterial activity against vancomycin-resistant Enterococcus faecalis ATCC 700802 after 24 hrs; format: functional; details: ATCC 700802, 24 h
# [28] = test system: Bacillus subtilis (Bacillus subtilis); assay: Antibacterial activity against Bacillus subtilis ATCC 6633 after 24 hrs; details: ATCC 6633, 24 h
# [29] = Cytotoxicity against human primary HDF assessed as cytoskeleton or nuclear disruption at 15.62 to 250 ug/ml after 24 hrs by rhodamine-phalloidin/Hoechst 33342 staining-based fluorescence microscopic method; format: cell-based; how it was run: as §3
# [30] = Cytotoxicity against human primary HDF assessed as cell viability at 15.62 to 250 ug/ml after 24 hrs by MTS assay relative to control; format: cell-based; details: primary HDF cells, read-out: Activity; how it was run: as §2
# Enterococcus faecalis [31] = assay: Antibacterial activity against vancomycin-resistant Enterococcus faecalis isolate 1008 after 24 hrs; format: functional; details: isolate 1008, 24 h
# Staphylococcus aureus [32] = assay: Antibacterial activity against methicillin-resistant Staphylococcus aureus ATCC 33591 at 5 to 20 times MIC after 24 hrs; format: functional
# Staphylococcus aureus [33] = assay: Bactericidal activity against Staphylococcus aureus ATCC 29213 assessed as log reduction in bacterial load at 0.5 to 1 ug/ml after 8 hrs by time-kill assay; format: functional
# [34] = test system: Staphylococcus epidermidis; assay: Antibacterial activity against Staphylococcus epidermidis 12228 after 24 hrs; format: functional; details: Staphylococcus epidermidis, 12228, 24 h
# Staphylococcus aureus [35] = assay: as §4, with “24” for “48”, “151.7” for “186.2”, “12.7” for “17.5”; format: functional; how it was run: as §5
# A549 [36] = assay: Cytotoxicity against human A549 cells assessed as effect on cell morphology at 15.62 to 250 ug/ml after 24 hrs by rhodamine-phalloidin/Hoechst 33342 staining-based fluorescence microscopic method; details: a549, 24 h; how it was run: as §3
# Staphylococcus aureus [37] = assay: Antibacterial activity against methicillin-resistant Staphylococcus aureus isolate 1003 after 24 hrs; format: functional; details: isolate 1003, 24 h
# Enterococcus faecalis [38] = assay: Antibacterial activity against vancomycin-resistant Enterococcus faecalis ATCC 29212 after 24 hrs; format: functional; details: ATCC 29212, 24 h
# Enterococcus faecalis [39] = assay: Antibacterial activity against vancomycin-resistant Enterococcus faecalis isolate 1001 after 24 hrs; format: functional; details: isolate 1001, 24 h
# Pseudomonas aeruginosa = assay: Antibacterial activity against Pseudomonas aeruginosa after 24 hrs; format: functional
# Staphylococcus aureus [40] = assay: Antibacterial activity against methicillin-resistant Staphylococcus aureus ATCC 33591 after 24 hrs; format: functional; details: ATCC 33591, 24 h
compound,measurement,setting,value
COC(=O)Nc1nc2ccc(C(=O)c3cccs3)cc2[nH]1 [NOCODAZOLE],Activity,[1],Toxic
same,Activity,A549 [2],Toxic
CC[C@@H](C)[C@@H](NC(=O)[C@@H](CCCNC(=N)N)NC(=O)[C@H](CO)NC(=O)[C@@H](NC(=O)[C@@H](Cc1ccccc1)NC)[C@@H](C)CC)C(=O)N[C@H](C(=O)N[C@@H](CO)C(=O)N[C@H]1C(=O)N[C@@H](C)C(=O)N[C@@H](CC(C)C)C(=O)N[C@@H]([C@@H](C)CC)C(=O)O[C@H]1C)[C@@H](C)CC,Activity,Staphylococcus aureus [3],Active
same,Activity,Staphylococcus aureus [4],Active
same,viability at 24 h,[5],≥ 80%
same,Activity,A549 [6],Non-Toxic
same,Activity,Staphylococcus aureus [7],121.7 um
same,Activity,Staphylococcus aureus [8],>99%
same,Activity,Staphylococcus aureus [9],Active
same,Ratio,Staphylococcus aureus [10],<4
same,MIC,Staphylococcus aureus [11],0.25 µg/mL
same,MIC,Staphylococcus aureus [12],0.0313 µg/mL
same,MIC,[13],< 0.0625 µg/mL
same,MIC,Bacillus cereus,0.5 µg/mL
same,Activity,Staphylococcus aureus [14],Active
same,MIC,[15],< 0.0625 µg/mL
same,MIC,Staphylococcus aureus [16],0.0313 µg/mL
same,MIC,Enterococcus faecalis [17],0.25 µg/mL
same,Ratio,Staphylococcus aureus [18],<4
same,MIC,[19],< 0.0625 µg/mL
same,Activity,Staphylococcus aureus [20],Active
same,Activity,Staphylococcus aureus [21],Active
same,Activity,[22],Non-Toxic
same,MIC,Staphylococcus aureus [23],< 0.0625 µg/mL
same,MIC,[24],< 0.0625 µg/mL
same,Activity,Staphylococcus aureus [25],Active
same,MIC,Enterococcus faecalis [26],1 µg/mL
same,Activity,Oryctolagus cuniculus,Non-Toxic
same,MIC,Enterococcus faecalis [27],0.5 µg/mL
same,MIC,[28],0.125 µg/mL
same,Activity,[29],Non-Toxic
same,viability at 24 h,[30],≥ 80%
same,MIC,Enterococcus faecalis [31],0.5 µg/mL
same,Activity,Staphylococcus aureus [32],Active
same,Activity,Staphylococcus aureus [33],>=2 deltalog10CFU/ml
same,MIC,[34],< 0.0625 µg/mL
same,Activity,Staphylococcus aureus [35],92.3 um
same,Activity,A549 [36],Non-Toxic
same,MIC,Staphylococcus aureus [37],0.5 µg/mL
same,MIC,Enterococcus faecalis [38],0.5 µg/mL
same,MIC,Enterococcus faecalis [39],0.5 µg/mL
same,Activity,Pseudomonas aeruginosa,inactive
same,MIC,Staphylococcus aureus [40],0.125 µg/mL
